Measured values from PubChem BioAssay.
Activity calls are given as the source filed them. Rule as the data show it, unless noted: active = inhibition above about 30%; inactive = the rest.

What was measured:
[1] = reducers of endogenous Her2 protein level, primary screen, SKBR3 breast tumor cells, AlphaScreen, ATP viability (AID 461;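 active = Her2 level under about 52% in both replicate screens, with viability over 70% of control, limit read from the data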;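 as to Her2 level: lower value means less Her2 protein in the cells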;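 as to viability: percent of carrier control wells set as 100% viability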); settings: 18-24 h, measured here: SKBR3 viability, ATP luminescence, at 10 µM
[2] = biological target: Receptor tyrosine-protein kinase erbB-2 (Homo sapiens) (UniProt P04626); test: as above; settings: 18-24 h, at 10 µM, stronger effect = lower value
[3] = SK-BR-3 cell growth inhibitors, pilot screen, 24 h, human (AID 572;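 active = viability at or below 10% of carrier control in both of two separate runs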;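 also: compound exposure lasted between 18 and 24 h rather than exactly 24 h; 100% = carrier-treated control wells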); settings: SK-BR-3 viability, CellTiter-Glo luminescence, at 10 µM, stronger effect = lower value
[4] = HUVEC growth inhibition – cell-based, human, primary screen (AID 575;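 active = viability at or below 30% in both replicate assays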;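 also: 100% = median of untreated cell wells with 0.1% DMSO on each plate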); settings: HUVEC proliferation, CellTiter-Glo luminescence, 72 h; at 10 µM; stronger effect = lower value
In short: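 System: primary human umbilical vein endothelial cells; Quantity: 1250 endothelial cells in each well; Buffer or medium: supplemented EBM, 2% fetal bovine serum; Doses: one dose, 10 µM final, 0.1% DMSO; Incubation: 72 h compound incubation; Technique: ATP-based CellTiter-Glo luminescent read; Evaluation: percent of median DMSO-control luminescence; Controls: vehicle and MePR control wells.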

[5] = growth inhibitors of H69AR lung tumor, primary screen, human, duplicate replicates (AID 580;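 active = viability at or under a set limit in both replicates, limit being median viability minus 3 SD, cut at about 48% in these data, passing the limit was not always enough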;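 also: 100% = mean luminescence of untreated wells and 0% = no signal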); settings: H69AR lung tumor cells viability, ATP luminescence, 72 h; at 10 µM; stronger effect = lower value
[6] = reversal of MRP1-mediated doxorubicin resistance, pilot screen, H69AR cells, doxorubicin co-treatment (AID 601;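 active = viability loss from added drug above about 55%, and viability with drug at most 40%, in both replicates, limit read from the data, passing the limit was not always enough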); settings: CellTiter-Glo, 72 h, at 10 µM; for differential viability (reversal): stronger effect = higher value
[7] = 384-well plate pilot, post-Golgi transport modulator project, inhibition of yeast transport mutant growth (AID 636; in the data active = inhibition above about 31%); settings: absorbance 615 nm, about 18 h, stronger effect = higher value
[8] = growth suppression of yeast trafficking mutant, preliminary HTS, modulators of trafficking downstream of Golgi apparatus project, 1536-format plate, OD 615 nm (AID 637); settings: yeast transport mutant growth, absorbance 615 nm, 18 h; stronger effect = higher value
[9] = H69AR cells + 2 uM doxorubicin, measured here: viability with 2 uM doxorubicin, stronger effect = lower value
[10] = H69AR cells, compound alone cytotoxicity

Receptor tyrosine-protein kinase erbB-2 (Homo sapiens), sequence (P04626 whole entry, looked up): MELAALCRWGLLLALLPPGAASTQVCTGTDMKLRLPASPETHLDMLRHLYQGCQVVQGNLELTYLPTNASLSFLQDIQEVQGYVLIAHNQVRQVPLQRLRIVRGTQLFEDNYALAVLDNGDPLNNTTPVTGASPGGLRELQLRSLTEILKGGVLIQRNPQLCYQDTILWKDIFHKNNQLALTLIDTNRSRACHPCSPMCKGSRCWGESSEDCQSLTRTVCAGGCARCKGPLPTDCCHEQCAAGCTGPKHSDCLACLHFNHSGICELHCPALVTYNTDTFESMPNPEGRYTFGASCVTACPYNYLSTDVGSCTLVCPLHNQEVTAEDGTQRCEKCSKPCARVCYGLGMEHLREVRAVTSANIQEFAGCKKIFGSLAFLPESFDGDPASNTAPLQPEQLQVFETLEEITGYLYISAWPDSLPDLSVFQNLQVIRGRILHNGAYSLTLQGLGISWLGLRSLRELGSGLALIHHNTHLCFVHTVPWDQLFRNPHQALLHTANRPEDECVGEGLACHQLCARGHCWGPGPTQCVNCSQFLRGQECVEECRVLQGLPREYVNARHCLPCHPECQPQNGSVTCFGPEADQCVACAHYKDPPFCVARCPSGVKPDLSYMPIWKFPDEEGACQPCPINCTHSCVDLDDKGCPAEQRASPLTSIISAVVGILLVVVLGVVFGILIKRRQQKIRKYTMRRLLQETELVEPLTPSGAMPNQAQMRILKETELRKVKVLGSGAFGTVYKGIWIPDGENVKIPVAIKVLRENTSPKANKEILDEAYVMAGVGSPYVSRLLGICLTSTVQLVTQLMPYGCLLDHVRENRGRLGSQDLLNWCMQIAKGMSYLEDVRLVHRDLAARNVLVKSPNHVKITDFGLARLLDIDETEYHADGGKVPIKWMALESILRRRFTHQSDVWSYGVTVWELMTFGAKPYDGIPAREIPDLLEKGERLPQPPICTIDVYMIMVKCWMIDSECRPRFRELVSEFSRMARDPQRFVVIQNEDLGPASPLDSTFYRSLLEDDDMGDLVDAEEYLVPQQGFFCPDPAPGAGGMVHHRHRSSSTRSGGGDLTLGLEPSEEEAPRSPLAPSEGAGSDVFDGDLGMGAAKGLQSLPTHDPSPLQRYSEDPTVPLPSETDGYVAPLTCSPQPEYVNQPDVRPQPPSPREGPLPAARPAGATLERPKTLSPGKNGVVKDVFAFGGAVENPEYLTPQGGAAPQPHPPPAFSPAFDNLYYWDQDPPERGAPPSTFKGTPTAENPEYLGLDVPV

Structure (SMILES) | viability [1] | Her2 level [2] | viability [3] | viability [4] | viability [5] | differential viability (reversal) ([6]; H69AR cells + 2 uM doxorubicin) | viability [6, 9] | viability [6, 10] | inhibition [7] | inhibition [8]
O=C(Nc1ccccc1)c1cccc(N2CCCC2=O)c1 | 93% | 114% (inactive) | 93% (inactive) | 104% (inactive) | 103% (inactive) | 18.2% (inactive) | 84.8% | 103% | -1.07% (inactive) | -9.52% (inactive)
CC(=O)N(CCN(C(C)=O)c1ccccc1)c1ccccc1 | 105% | 93% (inactive) | 105% (inactive) | 88.8% (inactive) | 91.7% (inactive) | 11.7% (inactive) | 80% | 91.7% | -1.95% (inactive) | -1.64% (inactive)
Cc1cccc(-n2ccnc2SCC(=O)Nc2cc(C)on2)c1 | 96% | 102% (inactive) | 96% (inactive) | 96.3% (inactive) | 99.1% (inactive) | 18.6% (inactive) | 80.4% | 99.1% | 0.79% (inactive) | -4.91% (inactive)
Cn1cnc2c(N3CCCCC3)nccc21 | 116% | 104% (inactive) | 116% (inactive) | 87.3% (inactive) | 90.5% (inactive) | -5.21% (inactive) | 95.7% | 90.5% | -4.16% (inactive) | -1.64% (inactive)
O=c1c2[nH]c3ccccc3c2ncn1CCCn1ccnc1 | 92% | 77.5% (inactive) | 92% (inactive) | 93.7% (inactive) | 96.8% (inactive) | 1.08% (inactive) | 95.7% | 96.8% | -3.77% (inactive) | -0.83% (inactive)
O=C1CCN(C(=O)c2ccccc2)C2CCCCC12 (stereo not given) | 98% | 124% (inactive) | 98% (inactive) | 105% (inactive) | 90.3% (inactive) | -0.825% (inactive) | 91.1% | 90.3% | -4.55% (inactive) | -11% (inactive)
O=C(Nc1ccc(S(=O)(=O)NC2CCCC2)cc1)c1cnccn1 | 92% | 82.5% (inactive) | 92% (inactive) | 104% (inactive) | 93.7% (inactive) | 2.56% (inactive) | 91.2% | 93.7% | -2.5% (inactive) | -4% (inactive)
O=C(Nc1ccncc1)c1cncc(Br)c1 | 78% | 95.5% (inactive) | 78% (inactive) | 114% (inactive) | 100% (inactive) | 4.04% (inactive) | 96.4% | 100% | -2.57% (inactive) | 1.5% (inactive)
CCC1=C(C(=O)OC)C(c2cc(OC)ccc2OC)C(C#N)=C(N)O1 (stereo not given) | 99.5% | 87.5% (inactive) | 99.5% (inactive) | 71.9% (inactive) | 87.2% (inactive) | -0.035% (inactive) | 87.2% | 87.2% | -6.67% (inactive) | -0.98% (inactive)
CC(C)CNC(=O)c1ccccc1NC(=O)c1ccc(CN2CCOCC2)cc1 | 92.5% | 96% (inactive) | 92.5% (inactive) | 106% (inactive) | 99.6% (inactive) | 11.9% (inactive) | 87.7% | 99.6% | -5.68% (inactive) | 1.8% (inactive)
COc1ccc(CNC(=O)COC(=O)c2n[nH]c3ccccc23)cc1OC | 88% | 84.5% (inactive) | 88% (inactive) | 89.7% (inactive) | 92.6% (inactive) | 8.04% (inactive) | 84.6% | 92.6% | -7.47% (inactive) | 2.38% (inactive)
COc1ccc(CCNC(=O)C2=COCCO2)cc1 | 126% | 94% (inactive) | 126% (inactive) | 109% (inactive) | 108% (inactive) | 4.46% (inactive) | 104% | 108% | -6.58% (inactive) | -5.08% (inactive)
Cc1cc2cc(CN(CC3CCCO3)C(=O)c3cnccn3)c(=O)[nH]c2cc1C (stereo not given) | 75% | 130% (inactive) | 75% (inactive) | 89.9% (inactive) | 92.3% (inactive) | 6.07% (inactive) | 86.3% | 92.3% | -0.8% (inactive) | -4.59% (inactive)
CCOc1ccc2cc(C#N)c(SCC(=O)N3CCOCC3)nc2c1 | 109% | 81.5% (inactive) | 109% (inactive) | 87.1% (inactive) | 74.6% (inactive) | 31.8% (inactive) | 42.8% | 74.6% | -6.8% (inactive) | 1.94% (inactive)
CS(=O)(=O)c1ccc2nc(NC(=O)CCC(=O)c3cccs3)sc2c1 | 91% | 102% (inactive) | 91% (inactive) | 87.5% (inactive) | 69.8% (inactive) | -4.38% (inactive) | 74.2% | 69.8% | -1.05% (inactive) | 4.35% (inactive)
CC(C)CCNC(=O)NC(=O)COc1ccccc1C#N | 92.5% | 109% (inactive) | 92.5% (inactive) | 112% (inactive) | 97.1% (inactive) | 7.26% (inactive) | 89.8% | 97.1% | -3.78% (inactive) | -5.4% (inactive)
O=c1c2ccccc2nnn1CSc1nc2cc(Cl)ccc2c(=O)n1Cc1ccco1 | 102% | 104% (inactive) | 102% (inactive) | 81.5% (inactive) | 86.4% (inactive) | 4.62% (inactive) | 81.7% | 86.4% | -0.53% (inactive) | -4.03% (inactive)
CN1C(=O)C(CC(=O)N2CCN(C(c3ccccc3)c3ccccc3)CC2)N(C)C1=O (stereo not given) | 90.5% | 83% (inactive) | 90.5% (inactive) | 89.1% (inactive) | 81.9% (inactive) | -14% (inactive) | 95.9% | 81.9% | 0.26% (inactive) | -3.67% (inactive)
O=C(c1cccc(Cl)c1)N1CCN(Cc2ccncc2)CC1 | 92% | 96.5% (inactive) | 92% (inactive) | 96.2% (inactive) | 105% (inactive) | 9.47% (inactive) | 95.8% | 105% | -0.27% (inactive) | 6.89% (inactive)
COC(=O)Cc1c(C)nc2nc(-c3ccco3)[nH]n2c1=O | 110% | 93% (inactive) | 110% (inactive) | 93.6% (inactive) | 98.7% (inactive) | 8.05% (inactive) | 90.6% | 98.7% | -2.76% (inactive) | -3.65% (inactive)
COc1cccc(NC(=O)COC(=O)c2ccco2)c1 | 112% | 94% (inactive) | 112% (inactive) | 97.6% (inactive) | 83.8% (inactive) | 2.71% (inactive) | 81.1% | 83.8% | -6.8% (inactive) | -1.27% (inactive)
O=C(Nc1ccc(N2CCOCC2)cc1)c1cc2ccccc2o1 | 99.5% | 117% (inactive) | 99.5% (inactive) | 109% (inactive) | 85.7% (inactive) | 3.15% (inactive) | 82.6% | 85.7% | -0.26% (inactive) | -10.8% (inactive)
Cc1c(C(=O)N2CCOCC2)oc2ccc(S(=O)(=O)N3CCCC3)cc12 | 95% | 109% (inactive) | 95% (inactive) | 94.3% (inactive) | 87.8% (inactive) | -6.14% (inactive) | 94% | 87.8% | -6.35% (inactive) | -4.59% (inactive)
CCOC(=O)c1ccc(CC2S/C(=C(\C#N)C(C)=O)NC2=O)cc1 (stereo not given) | 91.5% | 89.5% (inactive) | 91.5% (inactive) | 95.7% (inactive) | 89.6% (inactive) | -4.15% (inactive) | 93.7% | 89.6% | -6.53% (inactive) | 1.94% (inactive)
COc1ccc(NC(=O)Cn2nnc(-c3ccccc3N)n2)cc1OC | 106% | 108% (inactive) | 106% (inactive) | 94.4% (inactive) | 97.8% (inactive) | 4.44% (inactive) | 93.3% | 97.8% | -5.07% (inactive) | 10% (inactive)
CCn1nc(C)c(NC(=O)c2cc(Br)ccc2Cl)c1C | 84.5% | 78% (inactive) | 84.5% (inactive) | 88.5% (inactive) | 94% (inactive) | 14.3% (inactive) | 79.7% | 94% | -4.42% (inactive) | 3.44% (inactive)
CC(C)(C)n1cnc2cc(NS(=O)(=O)c3ccc(Br)cc3)ccc21 | 104% | 69.5% (inactive) | 104% (inactive) | 80.2% (inactive) | 87% (inactive) | -8.39% (inactive) | 95.4% | 87% | -1.58% (inactive) | -0.48% (inactive)
